Results gathered from unrelated publications.

SMILES | tested on | test | system | conditions | quantity | result
Nc1cc(CNC(=O)c2cc3[nH]ccc3cc2Cl)cc(C(F)(F)F)c1 | HEK-293T | cell growth or viability | – | 100 µM, 24 h | viability | < 50%
O=C(c1ccc(Oc2ccccc2)cc1Cl)c1c[nH]c2ncnc(N[C@@H]3CC[C@@H](CO)OC3)c12 | – | – | cynomolgus monkey, plasma | oral, 10 mg/kg, single dose | AUC(0-t) | 82700 ng·h/mL
c1ccc(-c2nc(N3CCC(c4ccccn4)C3)c3ccccc3n2)nc1 (stereo not drawn) | – | – | female BALB/c mouse, plasma | oral, 50 mg/kg | MRT(0-t) | 3 h
CCOP(=O)(OCC)[C@@H]1C[C@@H](n2cc(-c3ccccc3F)nn2)ON1C | human T-lymphocyte | cell growth or viability | – | 72 h | CC50 | > 250 µM
CCCCCCn1c(-c2cccc(Cl)c2)n[nH]c1=S | HepG2 | cell growth or viability, resazurin | – | 10 µM, 24 h | viability | 103%
COc1ccc2c(c1)c1c(n2CO)CN2CCc3cc(OCc4ccccc4)c(OC)cc3C2C1 (stereo not drawn) | HepG2 | cell growth or viability | – | 5 µM, 24 h | viability | 100%
COc1ccc2nccc(N3CCc4c(cc(Cn5ccnc5)cc4-c4cn(C)nc4C(F)(F)F)C3=O)c2c1 | – | – | male CD-1 mouse, plasma | intravenous, 3 mg/kg | MRT(0-inf) | 0.6 h
CN(C(=O)n1cnc(-c2ccc[n+]([O-])c2)c1)C1CCCCC1 | – | – | male cynomolgus monkey, plasma | oral, 0.3 mg/kg | AUC(0-t) | 452 ng·h/mL
CCc1cc(C(=O)NC)c2nccc(N3CCc4c(cc(Cn5ccnc5)cc4-c4cn(C)nc4C(F)(F)F)C3=O)c2c1 | – | – | male CD-1 mouse, plasma | oral, 150 mg/kg | MRT(0-inf) | 2.8 h
CCN(CC)C(=O)[C@@]1(c2ccccc2)C[C@H]1CN | – | – | male cynomolgus monkey, plasma | oral, 30 mg/kg | AUC(0-t) | 40000 ng·h/mL
CNC(=O)c1cc(OC)cc2c(N3CCc4c(cc(Cn5ccnc5)cc4-c4cn(C)nc4C(F)(F)F)C3=O)ccnc12 | – | – | male CD-1 mouse, plasma | oral, 50 mg/kg | MRT(0-inf) | 2 h
CC(C)(Nc1nc(-c2ccccn2)nc2ccccc12)c1ccccn1 | – | – | female BALB/c mouse, plasma | oral, 50 mg/kg | MRT(0-t) | 6.8 h
